Two substances from PMC3729426 (Chemistry (Weinheim an der Bergstrasse, Germany), 2012) can be followed below.

Ends that are not written are not given here. Lumi4(Tb) = Lumi4(Tb) terbium luminescent complex

The test system of data set [1] is MDCKII cells. The class given is cell-based, canine. Conditions: summary of microscopic observations at higher concentrations. Summed up: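 MDCKII cells were incubated 30 min at 37 °C in DMEM with FBS, or serum-free, with Tb3+ complex–peptide conjugates at 5, 20 or 60 μM. In one condition, 5 μM conjugate was combined with 30 μM unconjugated Arg9. Live cells were imaged by time-gated luminescence microscopy (10 μs delay, λex 365 nm, λem 540 ± 10 nm) to score punctate versus diffuse cytoplasmic/nuclear distribution.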

Data set [2] deals with MDCKII cells.

On to “3: an N-terminal fusion of Lumi4(Tb) to Tat (49–57) ({Lumi4(Tb)}-RKKRRQRRR; UniProt P04608 49-57, looked up, fragment) [compound 3]”, for which, in the data set on MDCKII cells [1], the “mechanism of delivery mediated by the CPP” value is “non-endocytic, cytoplasmic delivery”.
As for “17: cysteine amide-linked heterodimer of Lumi4 and TEGTMP coupled via a disulfide bond to the peptide Cys-TAT(47–57)-Lys(FAM) [compound 17]”, the “mechanism of delivery mediated by the CPP” value in the data set with MDCKII cells [1] is “non-endocytic, cytoplasmic delivery”. In addition, the “intracellular disulfide reduction observed microscopically” value with MDCKII cells [2] is “its disulfide bond is reduced in the cytoplasm and nucleus”. For the same substance, in the data set on MDCKII cells [2] (MDCKII cells, 17 (10 μM), serum-free medium, 10 min, 37 °C, continuous wave fluorescence), the “fluorescein signal distribution immediately after washing” value was “primarily diffuse throughout the cytoplasm and nucleus”. Besides, the “fluorescein signal distribution 2 h post-wash” value in the data set on MDCKII cells [2] (MDCKII cells, 17 (10 μM), serum-free medium, 10 min, imaged 2 h post-wash) was “punctate staining pattern predominant”. Also, the “Tb3+-to-fluorescein LRET emission ratio (520 nm/540 nm), 2 h post-wash versus immediate” value in the data set with MDCKII cells [2] (MDCKII cells, nuclear region, 17 (10 μM), 4 separate experiments) was “significantly reduced”.
